This note sets out measurements from ChEMBL document CHEMBL1641440, “Virtual screening based identification of novel small-molecule inhibitors targeted to the HIV-1 capsid” (Bioorg Med Chem, 2011).

Activity calls are given as the source filed them. The calls are words filed in the database; no cut-off is given here.

As a reminder, the IC50 is the concentration needed to halve the response being measured.

For experiment [1], the system named is Human immunodeficiency virus 1. The experiment in a line: Antiviral activity against HIV1 89.6 infected in human PBMC assessed as inhibition of viral p24 antigen production after 4 days by ELISA. Particulars: Human immunodeficiency virus 1, 89.6, 96 h. The class given is functional, organism-based. In general terms: In an ELISA, binding on a coated surface is turned into a signal by an enzyme label.

The subject of experiment [2] is Human immunodeficiency virus 1. The experiment in a line: Antiviral activity against primary HIV1 isolate RU570 infected in human PBMC assessed as inhibition of viral p24 antigen production after 7 days by ELISA. The conditions noted are these: Human immunodeficiency virus 1, isolate RU570, 168 h.
The subject of experiment [3] is Human immunodeficiency virus 1. The experiment in a line: Antiviral activity against HIV1 BaL infected in human PBMC assessed as inhibition of viral p24 antigen production after 4 days by ELISA. The class given is functional, organism-based. Particulars: Human immunodeficiency virus 1, BaL, 96 h.
For experiment [4], the system named is Human immunodeficiency virus 1. Nature of the experiment: Antiviral activity against HIV1 SF2 infected in human MT2 cells assessed as inhibition of viral p24 antigen production after 4 days by ELISA. It is filed as functional, organism-based. The conditions noted are these: Human immunodeficiency virus 1, SF2, MT2, 96 h. The method, boiled down:
(§1)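 MT-2 cells (1 × 10^4) were infected at 100 TCID50 (0.01 MOI) in RPMI 1640 with 10% FBS, with or without graded inhibitor concentrations, overnight. Medium was then replaced with fresh inhibitor-containing medium. On day 4, supernatant was mixed 1:1 with 5% Triton X-100 and p24 was measured by ELISA. IC50 is the concentration giving 50% reduction in p24.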

The subject of experiment [5] is Human immunodeficiency virus 1. The experiment in a line: Antiviral activity against HIV1 3B infected in human MT2 cells assessed as inhibition of viral p24 antigen production after 4 days by ELISA. The class given is functional, organism-based. The conditions noted are these: Human immunodeficiency virus 1, 3B, MT2, 96 h. The method, boiled down:
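MT-2 cells (1 × 10^4) infected with HIV-1 IIIB at 100 TCID50 (0.01 MOI) in RPMI 1640/10% FBS with graded inhibitor concentrations overnight; medium then replaced with fresh medium containing freshly prepared compound. On day 4 supernatant mixed 1:1 with 5% Triton X-100 and p24 measured by ELISA; IC50 = concentration giving 50% reduction in p24 production. Mean ± SD.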

In experiment [6] the test system is Human immunodeficiency virus 1. Nature of the experiment: Antiviral activity against primary HIV1 isolate 92US657 infected in human PBMC assessed as inhibition of viral p24 antigen production after 7 days by ELISA. Particulars: Human immunodeficiency virus 1, isolate 92US657, 168 h.
The test system of experiment [7] is Human immunodeficiency virus 1. Nature of the experiment: Antiviral activity against HIV1 MN infected in human MT2 cells assessed as inhibition of viral p24 antigen production after 4 days by ELISA. It is filed as functional, organism-based. Particulars: Human immunodeficiency virus 1, MN, MT2, 96 h. The method, boiled down: as §1
Experiment [8] relates to Human immunodeficiency virus 1. The experiment in a line: Antiviral activity against primary HIV1 isolate 93IN101 infected in human PBMC assessed as inhibition of viral p24 antigen production after 7 days by ELISA. The conditions noted are these: Human immunodeficiency virus 1, isolate 93IN101, 168 h.
For experiment [9], the system named is Human immunodeficiency virus 1. Nature of the experiment: Antiviral activity against primary HIV1 isolate BCF02 infected in human PBMC assessed as inhibition of viral p24 antigen production after 7 days by ELISA. Particulars: Human immunodeficiency virus 1, isolate BCF02, 168 h.
Experiment [10] relates to Human immunodeficiency virus 1. The experiment in a line: Antiviral activity against azidothymidine-resistant HIV1 SF2 infected in human MT2 cells assessed as inhibition of viral p24 antigen production after 4 days by ELISA. The class given is functional, organism-based. Particulars: Human immunodeficiency virus 1, MT2, 96 h. A digest of the protocol:
as §1

For experiment [11], the system named is Human immunodeficiency virus 1. The experiment in a line: Antiviral activity against HIV1 3B infected in human MT2 cells assessed as inhibition of viral p24 antigen production at 5 uM after 4 days by ELISA. The class given is functional, organism-based.
The test system of experiment [12] is Human immunodeficiency virus 1. Nature of the experiment: Antiviral activity against primary HIV1 isolate 94UG103 infected in human PBMC assessed as inhibition of viral p24 antigen production after 7 days by ELISA. Particulars: Human immunodeficiency virus 1, isolate 94UG103, 168 h.
Experiment [13] has as its system Human immunodeficiency virus 1. Nature of the experiment: Antiviral activity against primary HIV1 isolate 93BR020 infected in human PBMC assessed as inhibition of viral p24 antigen production after 7 days by ELISA. Particulars: Human immunodeficiency virus 1, isolate 93BR020, 168 h.
Experiment [14] has as its system Human immunodeficiency virus 1. Nature of the experiment: Antiviral activity against HIV1 RF infected in human MT2 cells assessed as inhibition of viral p24 antigen production after 4 days by ELISA. Particulars: Human immunodeficiency virus 1, RF, MT2, 96 h. The class given is functional, organism-based. A digest of the protocol:
as §1

Experiment [15] concerns Human immunodeficiency virus 1. The experiment in a line: Antiviral activity against primary HIV1 isolate 92UG024 infected in human PBMC assessed as inhibition of viral p24 antigen production after 7 days by ELISA. The conditions noted are these: Human immunodeficiency virus 1, isolate 92UG024, 168 h.
Experiment [16] deals with Structural capsid protein (Human immunodeficiency virus 1) (UniProt Q76129). The experiment in a line: Binding affinity to HIV1 capsid protein assessed as decrease in formation of mature-like particles after 30 mins by electron microscopy. A digest of the protocol: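 Purified CA at 50 μM in Na2HPO4 buffer pH 8.0, without RNA, was incubated with inhibitor at 0.5 to 5 molar equivalents for 30 min at 4 °C. It was then dialysed overnight at 4 °C in the same buffer plus 100 mM NaCl. Samples were spotted on poly-L-lysine-treated grids, negatively stained with uranyl acetate and imaged by EM at 80 kV for tube-shaped particles.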

Experiment [17] deals with Human immunodeficiency virus 1. The experiment in a line: Antiviral activity against protease-resistant HIV1 RF/L-323-12-3 infected in human MT2 cells assessed as inhibition of viral p24 antigen production after 4 days by ELISA. The class given is functional, organism-based. Particulars: Human immunodeficiency virus 1, RF/L-323-12-3, MT2, 96 h. The method, boiled down:
as §1

A short description of experiment [18]: Selectivity index, ratio of CC50 for human MT2 cells to IC50 for HIV1 3B infected in human MT2 cells. The class given is functional. A digest of the protocol: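 IC50: MT-2 cells infected with HIV-1 IIIB (100 TCID50, 0.01 MOI) overnight with graded compound, then medium refreshed with compound; day-4 p24 measured by ELISA. […] Ratio is CC50/IC50.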

Chain of Structural capsid protein (Human immunodeficiency virus 1) (Q76129 as listed by the source): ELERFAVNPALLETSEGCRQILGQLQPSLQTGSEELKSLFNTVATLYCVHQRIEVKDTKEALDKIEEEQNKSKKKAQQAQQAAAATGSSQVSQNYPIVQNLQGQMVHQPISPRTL

Take `Cc1ccc2[nH]c(=O)c(CN(Cc3ccco3)C(=O)c3ccc(Cl)cc3)cc2c1`: the IC50 in experiment [1] was 6.17 µM; in [2] it was 2.84 µM; in experiment [3] it was 4.22 µM; in experiment [4], 2.43 µM; in [5], 1.06 µM; in experiment [6] it was 5.46 µM. The IC50 was 2.88 µM in [7]; 2.7 µM in experiment [8]; 6.07 µM in [9]; 5.77 µM in experiment [10]; 3.93 µM in experiment [12]; 4.18 µM in experiment [13]. Moreover, the IC50 worked out at 1.64 µM in experiment [14], 2.57 µM in experiment [15] and 1.18 µM in experiment [17]. The inhibition result in experiment [11] is “Active”. For the same molecule, the inhibition result in experiment [16] is “Dose-dependent effect”. Further, the “Selectivity Index” value in [18] was over 60.
